# Data as given in ChEMBL document CHEMBL3853326, “Proteolytically Stable Foldamer Mimics of Host-Defense Peptides with Protective Activities in a Murine Model of Bacterial Infection” (J Med Chem, 2016).
# Calls of active or inactive are those of the source.
# Experiments:
# [1] = Cytotoxicity against mouse RAW264.7 cells assessed as reduction in cell viability after 4 hrs by MTT assay; assay type: toxicity; settings: read-out: LC50
# In short: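 RAW 264.7 murine macrophages (2 × 10^5 cells per well) were incubated with increasing compound concentrations for 4 h. Viability was read by MTT assay. The dose causing 50% cell lethality was reported as mean ± SEM, n = 3.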
# [2] = tested on: Bacillus anthracis; assay: Time required for 50 % bactericidal activity against nonencapsulated Bacillus anthracis 9602PR at 10 ug/ml; assay type: functional
# [3] = Stability assessed as trypsin (unknown origin)-mediated compound degradation after 24 hrs by HPLC analysis; assay type: ADME; settings: human
# [4] = Drug uptake in BALB/c mouse kidney at 100ug, iv through bolus administration after 30 hrs by RP-HPLC analysis; assay type: ADME, organism-based; settings: in vivo
# In short: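 Kidneys were taken 4 and 30 h after iv tritiated compound and homogenised in 1 N HCl. Homogenates were extracted with methanol/0.1% TFA (4:1), lyophilised 48 h and resuspended in water. Samples ran on C18 RP-HPLC with UV (224, 254 nm) and radioactivity detection. Elution was 10 min isocratic at 20% B, then 20–100% B over 15 min (B: acetonitrile, 0.1% TFA).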
# [5] = Tmax in BALB/c mouse at 100ug, iv as bolus administration by liquid scintillation counting; assay type: ADME, organism-based; settings: in vivo
# In short: (§1)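 Conscious BALB/c mice got one iv bolus of [3H]-labelled oligourea (0.5 × 10^6 cpm per 100 μg, 5.8 × 10−2 μmol) in PBS. Blood (10–20 μL) was drawn from the retro-orbital sinus at 0.6, 2, 3.5, 5.5, 8.7, 15 and 240 min and counted by liquid scintillation. PK was fitted by a two-compartment iv bolus model; n = 2 mice.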
# [6] = Selectivity index, ratio of HD100 for sheep RBC to MIC for Escherichia coli ATCC 25922
# [7] = tested on: Bacillus anthracis; assay: In vivo bactericidal activity against encapsulated Bacillus anthracis 9602P spores infected in mouse assessed as increase in time of survival at 20 ug/ml, administered intranasally for 15 mins to 48 hrs post infection measured for 15 days post dose; assay type: functional, organism-based
# [8] = Drug uptake in BALB/c mouse kidney cortex at 100 ug/ml, iv after 4 to 48 hrs by high resolution beta radiometric imaging analysis; assay type: ADME, organism-based; settings: in vivo
# In short: (§2)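 BALB/c mice got 100 μg (5 μCi) tritiated compound iv in PBS. At 4, 30 and 48 h the mice were anaesthetised with halothane and frozen in isopentane/dry ice at −80 °C. Whole-body sagittal cryosections (20 μm, cut at −25 °C) were exposed 40 h on a β-imager. Counts per mm2 were read by image analysis, with a muscle-area detection threshold. Values are mean ± SD of 2–6 determinations.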
# [9] = tested on: Bacillus anthracis; assay: Time required for 50 % bactericidal activity against germinating spore form of Bacillus anthracis 9602P at 10 ug/ml; assay type: functional
# [10] = Drug uptake in BALB/c mouse nasopharyngeal duct at 20 ug/ml, administered intranasally at 4 hrs post dose by high resolution beta radiometric imaging analysis; assay type: ADME; settings: in vivo, inhaled_or_intranasal
# In short: (§3)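 BALB/c mice got 20 μg (5 μCi) tritiated compound intranasally. At 4, 30 and 48 h they were anaesthetised with halothane and frozen at −80 °C. Whole-body 20 μm sagittal cryosections were exposed 40 h on a high-resolution β-imager. Regional radioactivity was quantified as counts per mm2 per 40 h by image analysis.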
# [11] = Primary phase half life in BALB/c mouse at 100ug, iv as bolus administration by liquid scintillation counting; assay type: ADME, organism-based; settings: in vivo; in short: as §1
# [12] = Drug excretion in BALB/c mouse urinary bladder at 100ug, iv as bolus administration after 240 mins by liquid scintillation counting; assay type: ADME, organism-based; settings: in vivo, 4 h; in short: as §1
# [13] = Selectivity ratio of LC50 for mouse RAW 264.7 cells to ratio of EC50 for germinating spore form of Bacillus anthracis 9602P; assay type: ADME; settings: RAW264.7 cells, read-out: Selectivity Index
# [14] = tested on: Bacillus anthracis; assay: Time required for 50 % bactericidal activity against encapsulated Bacillus anthracis 9602P at 10 ug/ml; assay type: functional
# [15] = tested on: Bacillus anthracis; assay: In vivo bactericidal activity against encapsulated Bacillus anthracis 9602P spores infected in mouse assessed as increase in time of survival at 20 ug/ml, sc administered for 15 mins to 48 hrs post infection measured for 15 days post dose; assay type: functional, organism-based
# [16] = Drug uptake in BALB/c mouse kidney cortex at 20 ug/ml, administered intranasally after 4 to 48 hrs by high resolution beta radiometric imaging analysis relative to iv dosing; assay type: ADME, organism-based; settings: in vivo, inhaled_or_intranasal; in short: as §3
# [17] = tested on: Bacillus anthracis; assay: Bactericidal activity against germinated spore form of Bacillus anthracis 9602P assessed as colony forming units after 30 mins; assay type: functional; settings: 0.5 h
# [18] = Drug uptake in BALB/c mouse liver at 100 ug/ml, iv after 4 to 48 hrs by high resolution beta radiometric imaging analysis; assay type: ADME, organism-based; settings: in vivo; in short: as §2
# [19] = tested on: Bacillus anthracis; assay: Bactericidal activity against nonencapsulated Bacillus anthracis 9602PR assessed as reduction in colony forming units after 30 mins; assay type: functional; settings: 0.5 h
# [20] = Stability assessed as Streptomyces griseus pronase E-mediated compound degradation after 24 hrs by HPLC analysis; assay type: ADME
# [21] = Ratio of drug level in liver to muscle in BALB/c mouse at 100 ug/ml, iv after 4 hrs by high resolution beta radiometric imaging analysis; assay type: ADME, organism-based; settings: in vivo; in short: as §2
# [22] = Plasma protein binding in CD1 mouse at 10 uM after 4 hrs by HPLC/MS/MS analysis; assay type: ADME, cell-free; settings: read-out: PPB
# In short: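 Binding was measured by equilibrium dialysis against CD-1 mouse plasma.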
# [23] = Terminal half life in BALB/c mouse at 100ug, iv as bolus administration by liquid scintillation counting; assay type: ADME, organism-based; settings: in vivo; in short: as §1
# [24] = tested on: Bacillus anthracis; assay: Bactericidal activity against Bacillus anthracis 9602P non-germinated spores assessed as colony forming units at 10 ug/ml incubated for 30 mins followed by heating for 30 mins (reference value: 5.28 +/- 0.02 CFU); assay type: functional
# [25] = Ratio of drug level in kidney cortex to muscle in BALB/c mouse at 100 ug/ml, iv after 4 hrs by high resolution beta radiometric imaging analysis; assay type: ADME, organism-based; settings: in vivo; in short: as §2
# [26] = Selectivity index, ratio of HD100 for sheep RBC to MIC for Staphylococcus aureus ATCC 25923
# [27] = Drug uptake in BALB/c mouse lungs at 20 ug/ml, administered intranasally up to 4 hrs by high resolution beta radiometric imaging analysis; assay type: ADME, Lung; settings: in vivo, inhaled_or_intranasal; in short: as §3
# [28] = tested on: Bacillus anthracis; assay: Bactericidal activity against encapsulated Bacillus anthracis 9602P assessed as reduction in colony forming units after 30 mins; assay type: functional; settings: 0.5 h
# [29] = Drug excretion in BALB/c mouse urine at 20 ug/ml, administered intranasally after 6 hrs by high resolution beta radiometric imaging analysis; assay type: ADME; settings: in vivo, inhaled_or_intranasal
# [30] = tested on: Bacillus anthracis; assay: Time required for 95 % bactericidal activity against encapsulated Bacillus anthracis 9602P at 10 ug/ml; assay type: functional
# [31] = Stability assessed as chymotrypsin(unknown origin)-mediated compound degradation after 24 hrs by HPLC analysis; assay type: ADME; settings: human
# [32] = tested on: Bacillus anthracis; assay: Time required for 50 % bactericidal activity against encapsulated Bacillus anthracis 9602P at 20 ug/ml; assay type: functional
# [33] = tested on: Bacillus anthracis; assay: Time required for 50 % bactericidal activity against nonencapsulated Bacillus anthracis 9602PR at 20 ug/ml; assay type: functional
# [34] = tested on: Bacillus anthracis; assay: Time required for 50 % bactericidal activity against germinating spore form of Bacillus anthracis 9602P at 20 ug/ml; assay type: functional
# [35] = Drug uptake in BALB/c mouse kidney cortex at 100 ug, iv after 4 hrs by avidin-peroxidase/HE staining based assay; assay type: ADME, organism-based; settings: in vivo
# [36] = tested on: Bacillus anthracis; assay: Bactericidal activity against germinating spore form of Bacillus anthracis at 5 ug/ml; assay type: functional
# [37] = Drug uptake in BALB/c mouse kidney deep medulla epithelial cells at 100 ug, iv after 4 hrs by avidin-peroxidase/HE staining based assay; assay type: ADME, organism-based, Epithelial cell; settings: in vivo
# [38] = Drug uptake in BALB/c mouse kidney deep medulla at 100 ug, iv after 4 hrs by avidin-peroxidase/HE staining based assay; assay type: ADME, organism-based; settings: in vivo
# [39] = Drug uptake in BALB/c mouse liver at 100 ug, iv after 4 hrs by avidin-peroxidase/HE staining based assay; assay type: ADME, organism-based; settings: in vivo
# [40] = Drug uptake in BALB/c mouse kupffer cells at 100 ug, iv after 4 hrs by avidin-peroxidase/HE staining based assay; assay type: ADME, organism-based; settings: in vivo
# [41] = Drug uptake in BALB/c mouse cortical convoluted tubule epithelial cells at 100 ug, iv after 4 hrs by avidin-peroxidase/HE staining based assay; assay type: ADME, organism-based, Epithelial cell; settings: in vivo
# [42] = Stability assessed as trypsin (unknown origin)-mediated compound degradation up to 3 mins by HPLC analysis; assay type: ADME; settings: human, 0.05 h
# [43] = Stability assessed as chymotrypsin(unknown origin)-mediated compound degradation up to 3 mins by HPLC analysis; assay type: ADME; settings: human, 0.05 h
# [44] = Stability assessed as Streptomyces griseus pronase E-mediated compound degradation up to 3 mins by HPLC analysis; assay type: ADME; settings: 0.05 h
compound,measurement,setting,value
CC(C)NC(=O)N[C@H](CNC(=O)N[C@@H](CCCCN)CNC(=O)N[C@H](CNC(=O)N[C@H](CNC(=O)N[C@@H](CCCCN)CNC(=O)N[C@H](CNC(=O)N[C@@H](CCCCN)CNC(=O)N[C@H](CCC(N)=O)C(C)C)Cc1c[nH]c2ccccc12)C(C)C)Cc1c[nH]c2ccccc12)C(C)C,CC50 at 4 h,[1],31.1 mg/L
same,Time,[2],35 s
same,Stability,[3],Stable
same,Drug uptake,[4],89%
same,Tmax,[5],<= 2 min
same,Selectivity Index,[6],8
same,Activity,[7],Active
same,Drug uptake,[8],Active
same,Time,[9],60 s
same,Drug uptake,[10],Active
same,alphat1/2,[11],3 min
same,Drug excretion,[12],2%
same,selectivity ratio,[13],9.5
same,Time,[14],30 s
same,Activity,[15],Active
same,Drug uptake,[16],70%
same,EC50,[17],3.3 mg/L
same,Drug uptake,[18],Active
same,EC50,[19],6 mg/L
same,Stability,[20],Stable
same,Ratio,[21],10
same,"fraction unbound at 4 h, 10 µM",[22],0.01
same,beta t1/2,[23],1.65 h
same,Activity,[24],5.26 CFU
same,Ratio,[25],10
same,Selectivity Index,[26],8
same,Drug uptake,[27],Active
same,EC50,[28],3.25 mg/L
same,Drug excretion,[29],2%
same,Time,[30],<2 min
same,Stability,[31],Stable
CC(C)NC(=O)N[C@H](CNC(=O)N[C@@H](CCCCN)CNC(=O)N[C@H](CNC(=O)N[C@H](CCC(=O)N[C@@H](CCCCN)CNC(=O)N[C@H](CNC(=O)N[C@@H](CCCCN)CNC(=O)N[C@H](CCC(N)=O)C(C)C)Cc1c[nH]c2ccccc12)C(C)C)Cc1c[nH]c2ccccc12)C(C)C,Time,[32],75 s
same,Time,[33],45 s
same,EC50,[17],10 mg/L
same,Time,[34],120 s
same,EC50,[19],8.5 mg/L
same,EC50,[28],7 mg/L
CC(C)[C@@H](CNC(=O)N[C@@H](CCCCN)CNC(=O)N[C@H](CNC(=O)N[C@H](CNC(=O)N[C@@H](CCCCN)CNC(=O)N[C@H](CNC(=O)N[C@@H](CCCCN)CNC(=O)N[C@H](CCC(N)=O)C(C)C)Cc1c[nH]c2ccccc12)C(C)C)Cc1c[nH]c2ccccc12)NC(=O)CCCC[C@@H]1SC[C@@H]2NC(=O)N[C@@H]21,Drug uptake,[35],Active
same,Activity,[36],64.8%
same,Drug uptake,[37],Active
same,Drug uptake,[38],Active
same,Drug uptake,[39],Active
same,Drug uptake,[40],Active
same,Drug uptake,[41],Active
Ac-VKWVKWKV-NH2,Stability,[42],Unstable
same,Stability,[43],Unstable
same,Stability,[44],Unstable
CC(C)[C@@H](CCC(N)=O)NC(=O)NC[C@H](CCCCN)NC(=O)NC[C@H](Cc1c[nH]c2ccccc12)NC(=O)NC[C@H](CCCCN)NC(=O)NC[C@@H](NC(=O)NC[C@H](Cc1c[nH]c2ccccc12)NC(=O)NC[C@H](CCCCN)NC(=O)NC[C@@H](NC(=O)NCCSCC(=O)NCCNC(=O)CSCCNC(=O)N[C@H](CNC(=O)N[C@@H](CCCCN)CNC(=O)N[C@H](CNC(=O)N[C@H](CNC(=O)N[C@@H](CCCCN)CNC(=O)N[C@H](CNC(=O)N[C@@H](CCCCN)CNC(=O)N[C@H](CCC(N)=O)C(C)C)Cc1c[nH]c2ccccc12)C(C)C)Cc1c[nH]c2ccccc12)C(C)C)C(C)C)C(C)C,Activity,[7],Active
same,Activity,[15],Active
same,EC50,[17],0.2 mg/L
same,EC50,[28],0.5 mg/L
